In ChEMBL document CHEMBL1148393, “SAR studies of dihydro-beta-agarofuran sesquiterpenes as inhibitors of the multidrug-resistance phenotype in a Leishmania tropica line overexpressing a P-glycoprotein-like transporter” (J Med Chem, 2004):

Experiments:
Type in all cases: functional
Leishmania tropica [1] = assay: Percentage of growth inhibition of multidrug resistance Leishmania tropica Lines at 15 uM
Procedure, shortened: (§1)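 Log-phase MDR promastigotes were plated at 3 × 10⁵ cells/well in RPMI 1640-modified medium with 20% FBS and 150 µM DNM. Sesquiterpenes (DMSO stocks diluted in medium) were added and cells kept 72 h at 28 °C. MTT was added for 4 h, formazan dissolved in 20% SDS and A540 read. Growth inhibition is relative to DNM-treated controls without modulator.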

Leishmania tropica [2] = assay: Percentage of growth inhibition of multidrug resistance Leishmania tropica Lines at 1 uM.; procedure, shortened: as §1
Leishmania tropica [3] = assay: Percentage of growth inhibition of multidrug resistance Leishmania tropica Lines at 3 uM; procedure, shortened: as §1
Leishmania tropica [4] = assay: Percentage of growth inhibition of multidrug resistance Leishmania tropica Lines at 7 uM.; procedure, shortened: as §1
Leishmania tropica [5] = assay: Percent growth inhibition of wild type Leishmania tropica at 1 uM
Procedure, shortened: (§2)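 Intrinsic toxicity on the wild-type L. tropica LRC clone, with no DNM present. Log-phase promastigotes were plated at 3 × 10⁵ cells/well in RPMI 1640-modified medium with 20% FBS, with sesquiterpene diluted from DMSO stocks, for 72 h at 28 °C. MTT was added for 4 h, then 20% SDS, and A540 read. Percent growth inhibition is taken against untreated control absorbance.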

Leishmania tropica [6] = assay: Percentage of growth inhibition of wild type Leishmania tropica Lines at 3 uM.; procedure, shortened: as §2
Leishmania tropica [7] = assay: Percentage of growth inhibition of wild type Leishmania tropica Lines at 7 uM.; procedure, shortened: as §2
Leishmania tropica [8] = assay: (§3) Percentage of growth inhibition of wild type Leishmania tropica lines at 15 uM; procedure, shortened: as §2
Leishmania tropica [9] = assay: as §3; remark: listed apart in the source
Procedure, shortened: (§4)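 WT L. tropica LRC-strain promastigotes (log phase, RPMI 1640-modified medium + 20% heat-inactivated FBS, 28 °C) seeded at 3 × 10⁵ cells/well and exposed without DNM to sesquiterpenes diluted from DMSO stocks. After 72 h at 28 °C, MTT (5 mg/mL in PBS) was added for 4 h, formazan dissolved in 20% SDS, A540 read. Growth inhibition (%) calculated relative to untreated control absorbance.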

Leishmania tropica [10] = assay: Percentage of growth inhibition of multidrug resistance Leishmania tropica Lines at 3 uM.; procedure, shortened: as §1
Leishmania tropica [11] = assay: Percentage of growth inhibition of multidrug resistance Leishmania tropica Lines at 7 uM; Value ranges from 0 to 6%; procedure, shortened: as §1
Leishmania tropica [12] = assay: Percentage of growth inhibition of multidrug resistance Leishmania tropica Lines at 1 uM; procedure, shortened: as §1
Leishmania tropica [13] = assay: Percentage of growth inhibition of wild type Leishmania tropica Lines at 3 uM; procedure, shortened: as §4
Leishmania tropica [14] = assay: Percentage of growth inhibition of wild type Leishmania tropica Lines at 7 uM; procedure, shortened: as §4

SMILES | inhibition at 15 µM (Leishmania tropica [1]) [%] | inhibition at 1 µM (Leishmania tropica [2]) [%] | inhibition at 3 µM (Leishmania tropica [3]) [%] | inhibition at 7 µM (Leishmania tropica [4]) [%] | inhibition at 1 µM (Leishmania tropica [5]) [%] | inhibition at 3 µM (Leishmania tropica [6]) [%] | inhibition at 7 µM (Leishmania tropica [7]) [%] | inhibition at 15 µM (Leishmania tropica [8]) [%] | inhibition at 15 µM (Leishmania tropica [9]) [%] | inhibition at 3 µM (Leishmania tropica [10]) [%] | inhibition at 7 µM (Leishmania tropica [11]) [%] | inhibition at 1 µM (Leishmania tropica [12]) [%] | inhibition at 3 µM (Leishmania tropica [13]) [%] | inhibition at 7 µM (Leishmania tropica [14]) [%]
CCCCCCCCCCCC(=O)O[C@@H]1C2C[C@H](OC(=O)c3ccco3)[C@]3(C)[C@@H](OC(C)=O)[C@@H](OC(C)=O)C[C@](C)(O)C13OC2(C)C (stereo partly specified) | 80.5 | < 6 | 8.8 | 29.2 | < 6 | < 6 | < 6 | < 6 | – | – | – | – | – | –
CC(=O)O[C@H]1[C@@H](OC(=O)c2ccccc2)C[C@](C)(O)C23OC(C)(C)C(C[C@H](OC(=O)c4ccco4)[C@]12C)[C@H]3O (stereo partly specified) | 81.9 | < 6 | 11.1 | 41.1 | < 6 | < 6 | < 6 | – | 8 | – | – | – | – | –
CC(=O)O[C@H]1C[C@](C)(O)C23OC(C)(C)C(C[C@H](OC(=O)c4ccco4)[C@]2(C)[C@H]1OC(C)=O)[C@H]3OC(=O)C(F)(F)F (stereo partly specified) | 7.1 | < 6 | – | – | < 6 | < 6 | < 6 | < 6 | – | 6 | 6 | – | – | –
CC(=O)O[C@H]1[C@@H](OC(=O)c2ccccc2)C[C@](C)(O)C23OC(C)(C)C(C[C@H](OC(=O)c4ccco4)[C@]12C)[C@H]3OC(=O)c1ccco1 (stereo partly specified) | 92.7 | – | 74.8 | 93.7 | < 6 | – | – | – | 35.3 | – | – | 11.7 | 16.5 | 21.4
CC(=O)O[C@H]1[C@@H](OC(=O)c2ccco2)C[C@](C)(O)C23OC(C)(C)C(C[C@H](OC(=O)c4ccco4)[C@]12C)[C@H]3O (stereo partly specified) | 44.5 | < 6 | – | 28.5 | < 6 | < 6 | < 6 | < 6 | – | < 6 | – | – | – | –
COc1ccc(C(=O)O[C@@H]2C3C[C@H](OC(=O)c4ccco4)[C@]4(C)[C@@H](OC(C)=O)[C@@H](OC(C)=O)C[C@](C)(O)C24OC3(C)C)cc1 (stereo partly specified) | 98.4 | – | 35.4 | 85 | < 6 | < 6 | < 6 | – | 17.2 | – | – | 11.9 | – | –
CCCCCCCCCCCC(=O)O[C@@H]1C2C[C@H](OC(=O)c3ccco3)[C@]3(C)[C@@H](OC(C)=O)[C@@H](OC(=O)c4ccccc4)C[C@](C)(O)C13OC2(C)C (stereo partly specified) | 9.2 | < 6 | – | – | < 6 | < 6 | < 6 | < 6 | – | 6 | 6 | – | – | –
CC(=O)O[C@H]1[C@@H](OC(=O)c2ccccc2)C[C@](C)(O)C23OC(C)(C)C(C[C@H](OC(=O)c4ccco4)[C@]12C)[C@H]3OC(=O)C(C)(C)C (stereo partly specified) | 77.6 | < 6 | – | 25.9 | < 6 | < 6 | < 6 | < 6 | – | 11.2 | – | – | – | –
CC(=O)O[C@H]1[C@@H](OC(=O)c2ccccc2)C[C@](C)(O)C23OC(C)(C)C(C[C@H](OC(=O)c4ccco4)[C@]12C)[C@H]3OC(=O)C(F)(F)F (stereo partly specified) | 36.9 | < 6 | – | 9.7 | < 6 | < 6 | < 6 | < 6 | – | < 6 | – | – | – | –
CC(=O)O[C@@H]1C2C[C@H](OC(=O)c3ccco3)[C@]3(C)[C@@H](OC(C)=O)[C@@H](OC(=O)c4ccccc4)C[C@](C)(O)C13OC2(C)C (stereo partly specified) | 45 | < 6 | – | 14.3 | < 6 | < 6 | < 6 | < 6 | – | 6 | – | – | – | –
CC(=O)O[C@H]1C[C@](C)(O)C23OC(C)(C)C(C[C@H](OC(=O)c4ccco4)[C@]2(C)[C@H]1OC(C)=O)[C@H]3OC(=O)C(C)(C)C (stereo partly specified) | 96.7 | – | 44.5 | 82.5 | < 6 | < 6 | < 6 | < 6 | – | – | – | 18.1 | – | –
CC(=O)O[C@H]1[C@@H](OC(=O)c2ccco2)C[C@](C)(O)C23OC(C)(C)C(C[C@H](OC(=O)c4ccco4)[C@]12C)[C@H]3OC(=O)c1ccco1 (stereo partly specified) | 93.5 | – | 52.9 | 86.2 | < 6 | – | – | – | 23.4 | – | – | 10 | 13.8 | 18.1
CC(=O)O[C@H]1C[C@](C)(O)C23OC(C)(C)C(C[C@H](OC(=O)c4ccco4)[C@]2(C)[C@H]1OC(C)=O)[C@H]3O (stereo partly specified) | 10.9 | < 6 | – | – | < 6 | < 6 | < 6 | < 6 | – | < 6 | 6 | – | – | –
CC(=O)O[C@H]1C[C@](C)(O)C23OC(C)(C)C(C[C@H](OC(=O)c4ccco4)[C@]2(C)[C@H]1OC(C)=O)[C@H]3OC(=O)c1ccc([N+](=O)[O-])cc1 (stereo partly specified) | 59.5 | < 6 | – | 15.5 | < 6 | < 6 | < 6 | < 6 | – | 6 | – | – | – | –
CC(=O)O[C@H]1C[C@](C)(O)C23OC(C)(C)C(C[C@H](OC(=O)c4ccco4)[C@]2(C)[C@H]1OC(C)=O)[C@H]3OC(C)=O (stereo partly specified) | 50.6 | < 6 | – | 17.1 | < 6 | < 6 | < 6 | < 6 | – | < 6 | – | – | – | –
CC(=O)O[C@H]1[C@@H](O)C[C@](C)(O)C23OC(C)(C)C(C[C@H](OC(=O)c4ccco4)[C@]12C)[C@H]3OC(=O)c1ccco1 (stereo partly specified) | 28.7 | < 6 | – | 9.1 | < 6 | < 6 | < 6 | < 6 | – | 6 | – | – | – | –
CC(=O)O[C@H]1CC[C@](C)(O)C23OC(C)(C)C(C[C@H](OC(=O)c4ccco4)[C@]12C)[C@H]3OC(=O)c1ccco1 (stereo partly specified) | 89.9 | – | 66.9 | 89 | < 6 | – | – | – | 24.6 | – | – | 20.3 | 14.8 | 16.4
